Assay outcomes: PubChem BioAssay, SRMLSC
Only a selection was taken, and hits are over-represented in it overall.
HCT116 PTEN-null: growth suppressors of cells with PTEN tumor suppressor deletion; HCT116 PTEN-null viability, CellTiter-Glo, 60 h; active compounds read low; viability, % at 10 µM; 140,000 tested, 1.2% active; AID 827;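 active means viability at or below a set limit, 4 SD under the median of all tested compounds, cut at about 3.7% in these data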;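 further: PTEN knockout HCT116 line with beta catenin targeted HCT116 as companion control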
Lung fibro prol: blocks proliferation of human lung fibroblasts. LL 47 human lung fibroblast viability, ATP luminescence; active compounds read low. 85,000 tested, 1.1% active. viability, % at 10 µM. AID 719;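 active means viability at or below 50% in the single dose screen; inactive means viability above 50%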;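 further: compound exposure lasted 72 h before the ATP readout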
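Material: human LL 47 lung fibroblast cells; quantity: 1,150 cells/well; medium: IMEM plus 15% FBS; doses: 0.1% DMSO in all compound wells; timing: overnight attachment after seeding, then 72 h compound exposure at 37 °C; detection: CellTiter-Glo luminescence; measure: % viability of median cell-only signal; controls: cell-only wells, no compound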
H69AR growth 86K: blocks growth of human H69AR lung tumor cells; viability, % at 10 µM; H69AR lung tumor viability, ATP luminescence, 72 h; active compounds read low; 85,000 tested, 6% active;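 active means viability at or below 40%; inactive means viability above 40%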;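 further: multidrug resistant small cell line overexpressing MRP-1 efflux transporter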
HUVEC inhibit: inhibitors of human endothelial cell proliferation. HUVEC proliferation, CellTiter-Glo luminescence, 72 h; active compounds read low. viability, % at 10 µM (by protocol). 86,000 tested, 1.1% active;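 active means viability at or below 30%; inactive means viability above 30%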
HCT116 bCat-KO: beta-catenin-lacking colon tumor cell growth suppression | HCT116 beta-catenin knockout viability, CellTiter-Glo, 60 h; active compounds read low | viability, % at 10 µM | 140,000 tested, 1.5% active;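 active means viability at or under a set limit, the compound median less 4 SD, cut at about 6% in these data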
Of the large screens only hits and unclear results are named; the others gave an inactive call.

COc1ccc(-c2n[nH]c(C(F)(F)F)c2-c2cc3ccccc3o2)c(O)c1	H69AR growth 86K 11, HUVEC inhibit 12
CCc1ccc(C2=CC(c3cc(Br)ccc3F)n3ncnc3N2)cc1 (centres undefined)	H69AR growth 86K 18
CCOc1ccc(CNc2ccc(N3CCCC3)cc2)cc1	H69AR growth 86K 1.8, HCT116 bCat-KO 4.5
CSc1cccc(NC(=O)C2CCCN(S(=O)(=O)c3ccc(F)cc3)C2)c1 (centres undefined)	H69AR growth 86K 21
Cc1c(C(=O)OCC2CCCO2)[nH]c2c1C(=O)CC(c1ccco1)C2 (centres undefined)	H69AR growth 86K 27.6
O=C(O)CC(=O)Nc1cc(Cl)ccc1O	none
COC(=O)c1ccccc1NC(=O)CN1CCC(n2nnc3cc(C)ccc32)CC1	none (no result: HCT116 PTEN-null, HCT116 bCat-KO)
Cc1ccc(C)c(OCC(=O)Nc2ccc3c(c2)OCO3)c1C	H69AR growth 86K 21
CCOC(=O)C(C(=O)OCC)C(C(=O)OCC)N1CCOCC1 (centres undefined)	HCT116 PTEN-null 1.7, Lung fibro prol 1.9, H69AR growth 86K 0.7, HUVEC inhibit 2.9, HCT116 bCat-KO 1.2
O=C(OCc1ccccc1)C1=[N+]([O-])OC(C(=O)OCc2ccccc2)C1c1c[nH]c2ccccc12 (centres undefined)	H69AR growth 86K 5.6
Cc1onc(-c2c(F)cccc2Cl)c1C(=O)Nc1nc2ccccc2[nH]1	H69AR growth 86K 33
Cc1ccc(OCCOc2ccc(Cl)cc2Cl)c([N+](=O)[O-])n1	none (no result: Lung fibro prol, H69AR growth 86K, HUVEC inhibit)
COc1ccccc1N1CCN(c2nc(C)nc3c2oc2ccccc23)CC1	none
O=C(Oc1ccc2[nH]cc(CCN3C(=O)c4ccccc4C3=O)c2c1)c1ccco1	none
O=C(Nc1ccncc1)c1cc(F)cc(F)c1	none
CCC(=O)n1nc(-c2ccc(Cl)cc2)nc1NCc1ccccc1	H69AR growth 86K 17.0
COc1cccc2[nH]c3c(Cl)ncnc3c12	none (no result: Lung fibro prol, H69AR growth 86K, HUVEC inhibit)
CC(=O)C1=C(C)NC(SCC(=O)c2ccc(-c3ccccc3)cc2)=C(C#N)C1c1cccnc1 (centres undefined)	H69AR growth 86K 6.2
Cn1c(=O)c2c(nc(Br)n2CC(=O)C23CC4CC(CC(C4)C2)C3)n(C)c1=O	H69AR growth 86K 32
CCc1ccc(C(=O)NN(C(=O)c2ccc(CC)cc2)C(C)(C)C)cc1	none (no result: Lung fibro prol, H69AR growth 86K, HUVEC inhibit)
FC(F)(F)COc1nc(N2CCOCC2)nc(N(c2ccccc2)c2ccccc2)n1	H69AR growth 86K 40
Cc1c(C=O)c(C=O)c(C)n1Cc1ccccc1	Lung fibro prol 48, H69AR growth 86K 38
CC(=O)Nc1ccccc1N(C)S(=O)(=O)c1ccc(C)cc1	H69AR growth 86K 37
O=C(CCNC(=O)Cn1ccc2ccccc2c1=O)NCCc1ccc(Cl)cc1	none (no result: Lung fibro prol, H69AR growth 86K, HUVEC inhibit)
O=C(CN1CCN(S(=O)(=O)c2ccc(F)cc2)CC1)Nc1ccc2c(c1)OCO2	Lung fibro prol 48
CCN(CC)Cc1cc(NC2=NS(=O)(=O)c3ccccc32)ccc1OC(=O)c1ccccc1	none (no result: Lung fibro prol, H69AR growth 86K, HUVEC inhibit)
COC(=O)c1c(NC(=O)c2ccco2)sc(C)c1C	none
Cc1ccc(NC(=O)CSc2nnc([C@@H]3CCCN3C(=O)OC(C)(C)C)o2)c(C)c1	H69AR growth 86K 35
Clc1ccc(-c2ccc(/C=N/Nc3cc(N4CCOCC4)nc(N4CCOCC4)n3)o2)cc1	H69AR growth 86K 30, HUVEC inhibit 13
CCN(CC(O)Cn1c2ccccc2c2ccccc21)S(=O)(=O)c1ccc(C)cc1 (centres undefined)	H69AR growth 86K 27, HUVEC inhibit 27
COc1cc(OC)c(C(=O)OC(C)C(=O)Nc2cccc(C(F)(F)F)c2)cc1OC (centres undefined)	none (no result: Lung fibro prol, H69AR growth 86K, HUVEC inhibit)
O=C(CCNC(=O)c1ccc(Cl)cc1)Nc1c(F)c(F)cc(F)c1F	none (no result: Lung fibro prol, H69AR growth 86K, HUVEC inhibit)
CCOc1ccc(NC(=O)CC(c2ccccc2)c2ccc(F)cc2)cc1 (centres undefined)	none (no result: Lung fibro prol, H69AR growth 86K, HUVEC inhibit)
COc1ccc(-c2csc(N(CC3CCCO3)C(=O)c3cccs3)n2)cc1 (centres undefined)	none
COc1ccc(OC)c(-c2csc(N(Cc3ccco3)C(=O)c3cccs3)n2)c1	H69AR growth 86K 8.8
C/C(=N\NC(=O)C1COc2ccccc2O1)c1ccc(C)o1 (centres undefined)	none (no result: Lung fibro prol, H69AR growth 86K, HUVEC inhibit)
O=C(NCCc1ccccc1)C(c1cccs1)N(C(=O)CCl)c1ccc(Cl)cc1 (centres undefined)	HCT116 PTEN-null 0.8, HCT116 bCat-KO 1.1 (no result: Lung fibro prol, H69AR growth 86K, HUVEC inhibit)
O=C(COC(=O)CCC(=O)c1ccc2c(c1)OCCO2)NCc1ccc2c(c1)OCO2	none (no result: Lung fibro prol)
CCc1nnc(NC(=O)c2ccc(S(=O)(=O)N(CCOC)CCOC)cc2)o1	none
Fc1ccc(-c2cc3nc4c(c(N5CCOCC5)n3n2)CCCC4)cc1	H69AR growth 86K 35.2
Cc1ccc(Cn2c(NCCCn3ccnc3)nc3c2c(=O)n(C)c(=O)n3C)cc1	none
CC(=O)Nc1nc2cc3c(cc2s1)OCO3	none
Cc1cccc(NC(=O)/C=C/c2ccc([N+](=O)[O-])s2)c1	HCT116 PTEN-null 1.1, HCT116 bCat-KO 2.8 (no result: Lung fibro prol, H69AR growth 86K, HUVEC inhibit)
O=C(Nc1c(C(=O)Nc2cccc(F)c2)oc2ccccc12)c1ccc2c(c1)OCO2	H69AR growth 86K 24.4
O=C(c1ccco1)N1CCN(C(=O)c2cc(-c3ccncc3)nc3ccc(Br)cc23)CC1	H69AR growth 86K 39 (no result: HCT116 PTEN-null, HCT116 bCat-KO)
Cn1cc(C(=O)N2CCc3ccccc32)cn1	none (no result: Lung fibro prol, H69AR growth 86K, HUVEC inhibit)
Cc1ccc(Cl)cc1NC(=O)Cn1cccc1	none
CCOC(=O)c1cnc(-n2nc(C)cc2C)nc1NC(C)c1ccccc1 (centres undefined)	HCT116 PTEN-null 3.6, Lung fibro prol 17, H69AR growth 86K 2.0, HCT116 bCat-KO 2.3
COC(=O)c1ccc2c(c1)C(C)(C)C(/C=C/c1ccc(OC)c(OC)c1OC)=[N+]2C	HCT116 PTEN-null 0.6, Lung fibro prol 6.5, H69AR growth 86K 4.1, HUVEC inhibit 5.3, HCT116 bCat-KO 4.9
Cc1ccc(CNc2cc(-c3nn4c(C)nnc4s3)ccc2C)s1	none
Cc1ccc(NC(=O)c2ccccc2O)cc1	none
CN1CCN(C(=O)c2cc3c(n(-c4ccccc4)c2=O)CC(C)(C)CC3=O)CC1	none
O=C(c1ccco1)N1CCN(C(=O)c2cc(-c3ccccn3)nc3ccc(Cl)cc23)CC1	H69AR growth 86K 38
CN(C(=O)CSCC(=O)O)C1CCCCC1	none (no result: Lung fibro prol, H69AR growth 86K, HUVEC inhibit)
C#CCN1C(=O)C(O)(CC(=O)c2ccc(OC)c(OC)c2)c2ccccc21 (centres undefined)	none
CC1(C)CC(=O)C(C=Nc2ccc(Cl)cn2)=C(O)C1	none
Cc1cccc(Nc2nc(NCc3ccco3)c3ccccc3n2)c1	HCT116 PTEN-null 1.8, HCT116 bCat-KO 1.8 (no result: Lung fibro prol, H69AR growth 86K, HUVEC inhibit)
Cc1cc(NC(=O)CCS(=O)(=O)c2nc(-c3ccccc3)cc(C(F)(F)F)n2)no1	Lung fibro prol 5.6, H69AR growth 86K 0.7, HUVEC inhibit 24
COC1=CC(=O)CC(C)C12Oc1c(Cl)c(OC)cc(OC)c1C2=O (centres undefined)	H69AR growth 86K 29
COc1ccc(-c2c(C(F)(F)F)oc3cc(OCC(=O)Nc4ccccc4C(F)(F)F)ccc3c2=O)cc1OC	HCT116 bCat-KO 1.4 (no result: Lung fibro prol, H69AR growth 86K, HUVEC inhibit)
COc1ccc(Cc2nnc(N/N=C/c3ccc(O)cc3)[nH]c2=O)cc1OC	HCT116 bCat-KO 5.5 (no result: Lung fibro prol, H69AR growth 86K, HUVEC inhibit)
O=C(NNC(=O)C1CC2CCC1C2)c1sc2ccccc2c1Cl (centres undefined)	none (no result: Lung fibro prol, H69AR growth 86K, HUVEC inhibit)
O=c1c2cc3ccccc3n2cnn1Cc1ccccc1F	H69AR growth 86K 17
COC(=O)c1ccc(C)c(-n2c(C)cc(C=O)c2C)c1	none (no result: Lung fibro prol, H69AR growth 86K, HUVEC inhibit)
COc1ccc(-c2nnc(Nc3nc4c(OC)cccc4s3)o2)cc1	HUVEC inhibit 2.9
